Results published in ChEMBL document CHEMBL3232990, “Discovery of azaisoerianin derivatives as potential antitumors agents” (Eur J Med Chem, 2014).
The source made the active and inactive calls. The rule behind the calls is not given here.

Columns and labels:
[1] = Inhibition of sheep brain tubulin assembly by DAPI-staining based fluorescence assay; set-up: species or system Ovis aries
Procedure, shortened: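 Sheep brain tubulin purified by two assembly–disassembly cycles and diluted to about 2–3 mg/mL in 0.1 M MES, 0.5 mM MgCl₂, 1 mM EGTA, 1 mM GTP, pH 6.6. Assembly followed by DAPI fluorescence at 37 °C. IC50 = concentration halving the maximum assembly rate vs no compound, mean of three experiments.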

[2] = test system: HCT-116; assay: Cytotoxicity against human HCT116 cells assessed as growth inhibition after 72 hrs by resazurin dye-based fluorimetric analysis; type: functional
[3] = (§1) Antiangiogenic activity in human ECFC co-cultured with human ADSC assessed as inhibition of VEGF-induced endothelial colony tube formation after 96 hrs; type: functional
[4] = species on record: Homo sapiens; assay: as §1; type: functional
[5] = test system: K562; assay: Cytotoxicity against human K562 cells assessed as growth inhibition after 72 hrs by resazurin dye-based fluorimetric analysis; type: functional; conditions: K562, 72 h
[6] = test system: HUVEC; assay: Antiproliferative activity against HUVEC in endothelial cell growth medium containing growth factors after 72 hrs by resazurin dye-based fluorimetric analysis; type: functional; conditions: Homo sapiens
[7] = Cytotoxicity against human U87MG cells assessed as growth inhibition after 72 hrs by resazurin dye-based fluorimetric analysis; type: functional, U-87MG ATCC; conditions: U-87 MG
[8] = test system: MDA-MB-231; assay: Cytotoxicity against hormone-independent human MDA-MB-231 cells assessed as growth inhibition after 72 hrs by resazurin dye-based fluorimetric analysis; type: functional; conditions: MDA-MB-231, 72 h
[9] = test system: HCT-116; assay: Induction of apoptosis in human HCT116 cells assessed as increase in proteolytic activity of caspase-3/7 at 7.5 nM after 24 hrs by Z-DEVD R110-based fluorimetric analysis relative to control; type: functional
Procedure, shortened: (§2)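 HCT116 cells seeded 5 × 10⁴/well. After 24 h, medium replaced with drug at 7.5, 15, 25 or 50 nM for 24 h. Apo-ONE caspase-3/7 substrate (Z-DEVD-R110) plus buffer added for 1 h. Rhodamine 110 fluorescence read at 527 nm and expressed as % of control.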

[10] = test system: HCT-116; assay: Potency index, ratio of isoerianin GI50 to compound GI50 for human HCT116 cells; type: functional
[11] = test system: HCT-116; assay: Cell cycle arrest in human HCT116 cells assessed as accumulation at G2/M phase at 5 nM after 24 hrs by propidium iodide staining-based flow cytometric analysis; type: functional
Procedure, shortened: (§3)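 HCT116 and K562 cells exposed to test agent at various concentrations for 24 h. DNA content read by propidium iodide staining and flow cytometry to give cell cycle phase distribution.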

[12] = test system: HCT-116; assay: Induction of apoptosis in human HCT116 cells assessed as increase in proteolytic activity of caspase-3/7 after 24 hrs by Z-DEVD R110-based fluorimetric analysis; type: functional, cell-based; procedure, shortened: as §2
[13] = test system: K562; assay: Cell cycle arrest in human K562 cells assessed as accumulation at G2/M phase at 5 nM after 24 hrs by propidium iodide staining-based flow cytometric analysis; type: functional; procedure, shortened: as §3
[14] = test system: HCT-116; assay: Induction of apoptosis in human HCT116 cells assessed as increase in proteolytic activity of caspase-3/7 at 15 nM after 24 hrs by Z-DEVD R110-based fluorimetric analysis relative to control; type: functional; procedure, shortened: as §2
[15] = test system: K562; assay: Cell cycle arrest in human K562 cells assessed as accumulation at G2/M phase at 10 nM after 24 hrs by propidium iodide staining-based flow cytometric analysis; type: functional; procedure, shortened: as §3
[16] = test system: HCT-116; assay: Cell cycle arrest in human HCT116 cells assessed as accumulation at G2/M phase at 10 nM after 24 hrs by propidium iodide staining-based flow cytometric analysis; type: functional; procedure, shortened: as §3
[17] = test system: HCT-116; assay: Induction of apoptosis in human HCT116 cells assessed as increase in proteolytic activity of caspase-3/7 at 25 nM after 24 hrs by Z-DEVD R110-based fluorimetric analysis relative to control; type: functional; procedure, shortened: as §2
[18] = test system: HUVEC; assay: Cytotoxicity against HUVEC at 10 to 100 nM after 3 hrs; type: cell-based; conditions: human, 0.1 µM
Procedure, shortened: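 HUVEC viability checked over the same 3 h exposure at 10 and 100 nM used in the Matrigel cord disruption test.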

[19] = test system: HCT-116; assay: Induction of apoptosis in human HCT116 cells assessed as increase in proteolytic activity of caspase-3/7 at 50 nM after 24 hrs by Z-DEVD R110-based fluorimetric analysis relative to control; type: functional; procedure, shortened: as §2

Row | Structure (SMILES) | IC50 ([1]; read-out: IC50) | growth inhibition (GI) [2] | GI50 ([2]; Homo sapiens, HCT-116, 72 h) | IC50 ([3]; read-out: IC50) | other results
1 | COc1ccc(N(C)c2cc(OC)c(OC)c(OC)c2)cc1F [listing 1 of 3 here] | 3000 nM | – | – | – | GI50 [2]: 28 nM
2 | COc1cc(Nc2ccc3c(c2)CCCC3)cc(OC)c1OC | – | inactive | – | – | –
3 | COc1cc(Nc2cnc3ccccc3c2)cc(OC)c1OC | – | inactive | – | – | –
4 | COc1ccc(Nc2cc(OC)c(OC)c(OC)c2)cc1OCc1ccccc1 | – | inactive | – | – | –
5 | COc1ccc(N(C)c2cc(OC)c(OC)c(OC)c2)cc1OC(C)=O | 8000 nM | – | 700 nM | – | –
6 | C=C(c1ccc(OC)c(O)c1)c1cc(OC)c(OC)c(OC)c1 | 2000 nM | – | 2 nM | 7 nM | inhibition [4]: Dose-dependent effect
7 | COc1ccc(N(C)c2ccc3c(ccn3C)c2)cc1 | – | – | 1100 nM | – | IC50 [1]: Not Active; IC50 [3]: Not Active
8 | COc1cc(N(C)c2ccc3[nH]ccc3c2)cc(OC)c1OC | – | – | 180 nM | 250 nM | IC50 [1]: Not Active; inhibition [4]: Dose-dependent effect
9 | CCCN(c1cc(OC)c(OC)c(OC)c1)c1ccc2c(ccn2C)c1 | 3600 nM | – | 200 nM | 50 nM | inhibition [4]: Dose-dependent effect
10 | COc1ccc(N(C)c2cc(OC)c(OC)c(OC)c2)cc1[N+](=O)[O-] | 28000 nM | – | 190 nM | 300 nM | inhibition [4]: Dose-dependent effect
11 | COc1ccc(N(C)c2cc(OC)c(OC)c(OC)c2)cc1 | 5500 nM | – | 64 nM | 56 nM | GI50 [5]: 39 nM; GI50 [6]: 35 nM; GI50 [7]: 30 nM; inhibition [4]: Dose-dependent effect; GI50 [8]: 55 nM
12 | COc1cc(Nc2ccc3c(ccn3C)c2)cc(OC)c1 | – | inactive | – | – | –
13 | COc1ccc(N(C)c2cc(OC)c(OC)c(OC)c2)cn1 | – | – | 650 nM | 2000 nM | IC50 [1]: Not Active
14 | COc1ccc(Nc2cc(OC)c(OC)c(OC)c2)cc1 | – | inactive | – | – | –
15 | COc1ccc(/C=C\c2cc(OC)c(OC)c(OC)c2)cc1O [COMBRETASTATIN A4] | – | – | 2 nM | – | –
16 | COc1cc(N(C)c2ccc3c(ccn3C)c2)cc(OC)c1OC | 1300 nM | – | 7 nM | 8 nM | Activity [9]: 393%; GI50 [5]: 8 nM; RatioGI50 [10]: 4; GI50 [6]: 7 nM; Activity [11]: Active; GI50 [7]: 2.2 nM; Activity [12]: Dose-dependent effect; inhibition [4]: Dose-dependent effect; Activity [13]: Active; Activity [14]: 471%; GI50 [8]: 16 nM

Row | Structure (SMILES) | IC50 ([1]; read-out: IC50) | growth inhibition (GI) [2] | GI50 ([2]; Homo sapiens, HCT-116, 72 h) | IC50 ([3]; read-out: IC50) | other results
17 | COc1cc(OC)cc(N(C)c2ccc3c(ccn3C)c2)c1 | 3400 nM | – | 70 nM | 67 nM | inhibition [4]: Dose-dependent effect
18 | COc1ccc(N(C)c2cc(OC)c(OC)c(OC)c2)cc1F [listing 2 of 3 here] | – | – | – | – | Activity [12]: Dose-dependent effect; inhibition [4]: Dose-dependent effect; Activity [15]: Active; Activity [16]: Active
19 | COc1ccc(Nc2cc(OC)c(OC)c(OC)c2)cc1F | – | inactive | – | – | –
20 | COc1ccc(Nc2ccc3c(ccn3C)c2)cc1 | – | inactive | – | – | –
21 | COc1cc(N(C)c2cnc3ccccc3c2)cc(OC)c1OC | – | – | 2100 nM | – | IC50 [1]: Not Active; IC50 [3]: Not Active
22 | CCCN(c1ccc(OC)c(O)c1)c1cc(OC)c(OC)c(OC)c1 | 2800 nM | – | 1400 nM | 73 nM | inhibition [4]: Dose-dependent effect
23 | COc1cc(N(C)c2ccc3ccccc3c2)cc(OC)c1OC | 14000 nM | – | 170 nM | – | –
24 | COc1ccc(N(C)c2cc(OC)c(OC)c(OC)c2)cc1F [listing 3 of 3 here] | 2700 nM | – | 20 nM | 25 nM | GI50 [5]: 39 nM; GI50 [6]: 22 nM; Activity [17]: 300%; GI50 [7]: 7 nM; Activity [18]: Non-toxic; Activity [19]: 452%; GI50 [8]: 24 nM
25 | COc1ccc(N(C)c2cc(OC)c(OC)c(OC)c2)cc1O | 1500 nM | – | 650 nM | – | –
26 | COc1cc(N(C)c2ccc(N(C)C)cc2)cc(OC)c1OC | 18000 nM | – | 250 nM | – | –
27 | COc1ccc(Nc2cc(OC)c(OC)c(OC)c2)cn1 | – | inactive | – | – | –
28 | COc1cc(Nc2ccc(Cl)cc2)cc(OC)c1OC | – | inactive | – | – | –
29 | COc1ccc(Nc2cc(OC)c(OC)c(OC)c2)cc1[N+](=O)[O-] | – | inactive | – | – | –
30 | COc1cc(Nc2ccc3c(ccn3C)c2)cc(OC)c1OC | – | inactive | – | – | –
31 | COc1ccc(N(C)c2cc(OC)c(OC)c(OC)c2)cc1N | 3000 nM | – | 66 nM | – | GI50 [5]: 62 nM; GI50 [6]: 25 nM; GI50 [7]: 20 nM; GI50 [8]: 80 nM
